In ChEMBL document CHEMBL4376814, “Novel cyclin-dependent kinase 9 (CDK9) inhibitor with suppression of cancer stemness activity against non-small-cell lung cancer” (Eur J Med Chem, 2019):
Activity calls are given as the source filed them. No cut-off for these calls is given here.

Tests used:
[1] = target: CDK9/cyclin T1 (Homo sapiens) (UniProt O60563+P50750); experiment: Inhibition of recombinant full-length human CDK9/cyclinT1 at 1 uM using KTFCGTPEYLAPEVRREPRILSEEEQEMFRDFDYIADWC peptide as substrate measured after 40 mins in presence of [gamma33P]ATP by scintillation counting method relative to control; type: protein-complex assay
Summary of the method: (§1)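 Percent inhibition of kinase activity at a single compound concentration, measured by the outsourced Eurofins KinaseProfiler panel. Values are the mean of two independent experiments.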

A549 = experiment: Induction of apoptosis in human A549 cells assessed as viable cells at 1 uM after 48 hrs by AnnexinV-FITC/PI staining-based flow cytometric analysis (reference value: 88.8%); type: functional; details: A549, 48 h, read-out: Activity
NCI-H1299 [2] = experiment: Inhibition of tumorsphere formation in human H1299 cells after 2 weeks by microscopic analysis; type: functional, cell-based
NCI-H1299 [3] = experiment: Antitumour activity against human H1299 cells xenografted in Balb/c mouse assessed as reduction in tumour size at 20 to 80 mg/kg, po after 21 days by digital caliper method; type: functional, organism-based
Summary of the method: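 Female nude mice, 6-8 weeks old, injected subcutaneously with 1×10^6 H1299 cells (100 µL of a 1×10^7/mL suspension in serum-free medium). At 100-120 mm3, randomized into groups of 5. Dosed orally each day for 21 days with drug dissolved in DMSO, or with vehicle. Caliper measurements and body weight taken every other day. Volume = short²×long×0.5. Growth inhibition based on change in volume relative to vehicle. Tumours weighed at the end.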

[4] = target: Tyrosine-protein kinase ABL1 (Homo sapiens) (UniProt P00519); experiment: Inhibition of human ABL1 at 1 uM using EAIYAAPFAKKK as substrate measured after 40 mins by [gamma33P]ATP by scintillation counting method relative to control; summary of the method: as §1
[5] = target: Dual specificity mitogen-activated protein kinase kinase 3 (Homo sapiens) (UniProt P46734); experiment: Inhibition of human MKK3 at 1 uM by radiometric method relative to control; summary of the method: as §1
[6] = target: Cyclin-dependent kinase 13/Cyclin-K (Homo sapiens) (UniProt Q14004+O75909); experiment: Inhibition of human full length recombinant CDK13/cyclinK at 1 uM using RSRSRSRSRSRSRSR as substrate incubated for 120 mins in presence of [gamma-33P]ATP at by radiometric assay relative to control; type: protein-complex assay
[7] = tested on: Serine/threonine-protein kinase Chk2 (Homo sapiens), O96017 [I157T]; experiment: Inhibition of recombinant human CHK2 I157T mutant (5 to end residues) at 1 uM using KKKVSRSGLYRSPSMPENLNRPR as substrate measured after 40 mins in presence of [gamma33P]ATP by scintillation counting method relative to control
Summary of the method: (§2)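 Single-point inhibition at 1 µM was measured in the Eurofins KinaseProfiler panel. Values are the mean of two independent experiments.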

Homo sapiens [8] = species: Homo sapiens; experiment: Inhibition of recombinant full-length human pkb-alpha S478G mutant at 1 uM using GRPRTSSFAEGKK as substrate measured after 40 mins in presence of [gamma33P]ATP by scintillation counting method relative to control
[9] = tested on: Mast/stem cell growth factor receptor Kit (Homo sapiens), P10721 [D816V]; experiment: Inhibition of recombinant human cKit (544 to end residues) D816V mutant at 1 uM using poly(Glu, Tyr) 4:1 as substrate measured after 40 mins in presence of [gamma33P]ATP by scintillation counting method relative to control; summary of the method: as §2
[10] = tested on: Mast/stem cell growth factor receptor Kit (Homo sapiens), P10721 [V654A]; experiment: Inhibition of recombinant human cKit (544 to end residues) V654A mutant at 1 uM using GGMEDIYFEFMGGKKK as substrate measured after 40 mins in presence of [gamma33P]ATP by scintillation counting method relative to control; summary of the method: as §2
[11] = target: Ephrin type-A receptor 4 (Homo sapiens) (UniProt P54764); experiment: Inhibition of recombinant human EphA4 (601 to 892 residues) at 1 uM using poly(Glu, Tyr) 4:1 as substrate measured after 40 mins in presence of [gamma33P]ATP by scintillation counting method relative to control; summary of the method: as §2
[12] = tested on: Macrophage colony-stimulating factor 1 receptor (Homo sapiens), P07333 [Y969C]; experiment: Inhibition of recombinant human Fms (538 to end residues) Y969C mutant at 1 uM using EEEEYEEEEEEYYIIEEEEEEYEEEEEEYYEEEEEEKKKK as substrate measured after 40 mins in presence of [gamma33P]ATP by scintillation counting method relative to control
[13] = target: Serine/threonine-protein kinase haspin (Homo sapiens) (UniProt Q8TF76); experiment: Inhibition of recombinant human haspin (471 to end residues) at 1 uM using RARTLSFAEPG as substrate measured after 40 mins in presence of [gamma33P]ATP by scintillation counting method relative to control; summary of the method: as §2
[14] = target: Mitogen-activated protein kinase kinase kinase kinase 1 (Homo sapiens) (UniProt Q92918); experiment: Inhibition of recombinant human HPK1 (1 to 346 residues) at 1 uM using myelin basic protein as substrate measured after 40 mins in presence of [gamma33P]ATP by scintillation counting method relative to control
[15] = target: Proto-oncogene tyrosine-protein kinase Src (Homo sapiens) (UniProt P12931); experiment: Inhibition of human Src (1 to 530 residues) at 1 uM using GGEEEEYFELVKKKK as substrate measured after 40 mins in presence of [gamma33P]ATP by scintillation counting method relative to control; summary of the method: as §1
[16] = target: TRAF2 and NCK-interacting protein kinase (Homo sapiens) (UniProt Q9UKE5); experiment: Inhibition of human TNIK (1 to 367 residues) at 1 uM using RLGRDKYKTLRQIRQ as substrate measured after 40 mins in presence of [gamma33P]ATP by scintillation counting method relative to control; summary of the method: as §1
[17] = target: Testis-specific serine/threonine-protein kinase 2 (Homo sapiens) (UniProt Q96PF2); experiment: Inhibition of recombinant full-length human TSSK2 at 1 uM using KKKVSRSGLYRSPSMPENLNRPR as substrate measured after 40 mins in presence of [gamma33P]ATP by scintillation counting method relative to control
[18] = target: Serine/threonine-protein kinase 10 (Homo sapiens) (UniProt O94804); experiment: Inhibition of recombinant human LOK (1 to 348 residues) at 1 uM using RLGRDKYKTLRQIRQ as substrate measured after 40 mins in presence of [gamma33P]ATP by scintillation counting method relative to control
Homo sapiens [19] = species: Homo sapiens; experiment: Inhibition of recombinant full-length human ATRIP/ATR M211T mutant at 1 uM using GST-cMyc-p53 as substrate measured after 40 mins by fluorescence assay relative to control
[20] = tested on: PI3-kinase p110-alpha/p85-alpha (Homo sapiens), P27986+P42336 [E542K]; experiment: Inhibition of recombinant full-length human PI3K p110alpha/p85alpha E542K mutant at 1 uM using phosphatidylinositol-4, 5-bisphosphate as substrate measured after 40 mins by HTRF assay relative to control

Chain of TRAF2 and NCK-interacting protein kinase (Homo sapiens) (Q9UKE5 whole entry, looked up, the tested form may be a part): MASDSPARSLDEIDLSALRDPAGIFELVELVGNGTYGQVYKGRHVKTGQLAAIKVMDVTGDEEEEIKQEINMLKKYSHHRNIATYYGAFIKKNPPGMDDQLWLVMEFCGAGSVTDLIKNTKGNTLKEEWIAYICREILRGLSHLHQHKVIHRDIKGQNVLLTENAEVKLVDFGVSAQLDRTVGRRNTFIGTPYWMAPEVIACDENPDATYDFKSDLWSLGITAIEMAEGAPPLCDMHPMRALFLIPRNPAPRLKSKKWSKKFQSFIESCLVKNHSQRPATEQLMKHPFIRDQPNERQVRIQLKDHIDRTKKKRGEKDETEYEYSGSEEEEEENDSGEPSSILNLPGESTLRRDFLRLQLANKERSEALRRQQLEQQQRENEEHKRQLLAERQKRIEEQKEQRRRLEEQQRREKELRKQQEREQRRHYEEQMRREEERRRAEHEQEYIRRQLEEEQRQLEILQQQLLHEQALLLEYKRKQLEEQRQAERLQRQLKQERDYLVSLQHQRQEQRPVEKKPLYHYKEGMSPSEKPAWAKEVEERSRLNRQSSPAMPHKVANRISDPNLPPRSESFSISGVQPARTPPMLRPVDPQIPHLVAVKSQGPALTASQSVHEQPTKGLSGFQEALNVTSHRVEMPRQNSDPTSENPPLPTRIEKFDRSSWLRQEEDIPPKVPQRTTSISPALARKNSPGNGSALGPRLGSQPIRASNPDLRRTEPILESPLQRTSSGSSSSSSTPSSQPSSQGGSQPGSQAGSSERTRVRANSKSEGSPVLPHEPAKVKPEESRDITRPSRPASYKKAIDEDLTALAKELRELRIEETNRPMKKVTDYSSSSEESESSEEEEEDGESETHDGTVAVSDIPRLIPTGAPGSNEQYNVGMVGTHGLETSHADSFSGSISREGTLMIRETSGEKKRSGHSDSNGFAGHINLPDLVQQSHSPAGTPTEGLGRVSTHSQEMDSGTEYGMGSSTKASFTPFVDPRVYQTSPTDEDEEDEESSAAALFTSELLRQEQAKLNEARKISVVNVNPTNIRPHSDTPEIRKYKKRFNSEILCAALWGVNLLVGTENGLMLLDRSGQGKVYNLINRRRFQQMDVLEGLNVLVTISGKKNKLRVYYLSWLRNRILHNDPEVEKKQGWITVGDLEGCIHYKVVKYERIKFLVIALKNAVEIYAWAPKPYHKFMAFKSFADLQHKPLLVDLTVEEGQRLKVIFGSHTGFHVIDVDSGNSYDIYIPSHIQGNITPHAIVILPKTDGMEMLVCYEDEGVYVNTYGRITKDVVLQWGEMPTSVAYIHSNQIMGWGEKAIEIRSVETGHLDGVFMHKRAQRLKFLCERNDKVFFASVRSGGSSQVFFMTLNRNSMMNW
Chain of Dual specificity mitogen-activated protein kinase kinase 3 (Homo sapiens) (P46734 whole entry): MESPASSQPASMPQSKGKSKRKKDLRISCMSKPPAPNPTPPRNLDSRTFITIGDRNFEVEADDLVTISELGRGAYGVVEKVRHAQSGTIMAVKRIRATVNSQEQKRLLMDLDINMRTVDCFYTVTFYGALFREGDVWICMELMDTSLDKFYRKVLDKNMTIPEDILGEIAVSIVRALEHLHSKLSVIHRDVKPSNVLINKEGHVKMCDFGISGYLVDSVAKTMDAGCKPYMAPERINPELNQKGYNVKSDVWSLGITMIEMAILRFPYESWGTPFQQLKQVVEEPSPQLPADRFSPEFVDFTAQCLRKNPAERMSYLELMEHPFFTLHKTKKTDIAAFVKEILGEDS
Chain of Serine/threonine-protein kinase Chk2 (Homo sapiens), O96017 [I157T] (O96017 whole entry I157T): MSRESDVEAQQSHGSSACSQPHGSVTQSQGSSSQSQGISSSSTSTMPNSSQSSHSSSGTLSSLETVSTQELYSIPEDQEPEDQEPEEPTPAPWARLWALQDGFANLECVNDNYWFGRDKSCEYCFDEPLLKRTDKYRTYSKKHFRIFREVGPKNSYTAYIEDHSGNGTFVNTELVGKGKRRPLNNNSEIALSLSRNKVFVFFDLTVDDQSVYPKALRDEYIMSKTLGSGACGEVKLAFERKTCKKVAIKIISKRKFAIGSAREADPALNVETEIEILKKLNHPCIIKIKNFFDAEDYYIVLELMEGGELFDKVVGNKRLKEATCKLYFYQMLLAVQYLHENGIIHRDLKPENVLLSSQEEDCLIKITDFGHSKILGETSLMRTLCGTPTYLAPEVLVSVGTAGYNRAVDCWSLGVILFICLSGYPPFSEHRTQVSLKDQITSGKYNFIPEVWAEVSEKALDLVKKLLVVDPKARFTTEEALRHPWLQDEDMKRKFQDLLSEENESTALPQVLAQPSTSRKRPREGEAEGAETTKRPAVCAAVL
Chain of Serine/threonine-protein kinase 10 (Homo sapiens) (O94804 whole entry, looked up, the tested form may be a part): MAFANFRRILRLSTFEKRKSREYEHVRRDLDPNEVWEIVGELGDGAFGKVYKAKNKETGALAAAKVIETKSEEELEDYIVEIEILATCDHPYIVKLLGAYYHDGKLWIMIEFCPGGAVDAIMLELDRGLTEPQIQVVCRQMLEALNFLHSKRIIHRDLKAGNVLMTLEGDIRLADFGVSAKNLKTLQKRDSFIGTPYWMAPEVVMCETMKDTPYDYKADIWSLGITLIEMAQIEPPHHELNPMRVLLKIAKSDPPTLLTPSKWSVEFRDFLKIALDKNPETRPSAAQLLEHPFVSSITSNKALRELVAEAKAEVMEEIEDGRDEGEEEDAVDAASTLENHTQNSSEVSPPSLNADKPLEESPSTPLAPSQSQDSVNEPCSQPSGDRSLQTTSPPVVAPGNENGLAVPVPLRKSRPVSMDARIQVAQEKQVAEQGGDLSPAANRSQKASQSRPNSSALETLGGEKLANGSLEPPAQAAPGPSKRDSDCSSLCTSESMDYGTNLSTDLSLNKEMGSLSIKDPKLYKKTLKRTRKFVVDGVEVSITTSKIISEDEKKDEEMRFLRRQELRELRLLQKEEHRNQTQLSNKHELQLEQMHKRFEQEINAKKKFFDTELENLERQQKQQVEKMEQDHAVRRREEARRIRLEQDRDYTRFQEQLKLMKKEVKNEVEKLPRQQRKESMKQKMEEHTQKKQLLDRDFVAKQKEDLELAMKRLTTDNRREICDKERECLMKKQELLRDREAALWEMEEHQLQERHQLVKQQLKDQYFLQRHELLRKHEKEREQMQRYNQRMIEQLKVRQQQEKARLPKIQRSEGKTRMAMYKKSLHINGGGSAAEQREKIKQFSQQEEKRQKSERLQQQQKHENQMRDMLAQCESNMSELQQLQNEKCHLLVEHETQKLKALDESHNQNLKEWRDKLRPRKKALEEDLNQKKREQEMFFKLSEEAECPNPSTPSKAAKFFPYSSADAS
Chain of Ephrin type-A receptor 4 (Homo sapiens) (P54764 whole entry, the tested form may be a part): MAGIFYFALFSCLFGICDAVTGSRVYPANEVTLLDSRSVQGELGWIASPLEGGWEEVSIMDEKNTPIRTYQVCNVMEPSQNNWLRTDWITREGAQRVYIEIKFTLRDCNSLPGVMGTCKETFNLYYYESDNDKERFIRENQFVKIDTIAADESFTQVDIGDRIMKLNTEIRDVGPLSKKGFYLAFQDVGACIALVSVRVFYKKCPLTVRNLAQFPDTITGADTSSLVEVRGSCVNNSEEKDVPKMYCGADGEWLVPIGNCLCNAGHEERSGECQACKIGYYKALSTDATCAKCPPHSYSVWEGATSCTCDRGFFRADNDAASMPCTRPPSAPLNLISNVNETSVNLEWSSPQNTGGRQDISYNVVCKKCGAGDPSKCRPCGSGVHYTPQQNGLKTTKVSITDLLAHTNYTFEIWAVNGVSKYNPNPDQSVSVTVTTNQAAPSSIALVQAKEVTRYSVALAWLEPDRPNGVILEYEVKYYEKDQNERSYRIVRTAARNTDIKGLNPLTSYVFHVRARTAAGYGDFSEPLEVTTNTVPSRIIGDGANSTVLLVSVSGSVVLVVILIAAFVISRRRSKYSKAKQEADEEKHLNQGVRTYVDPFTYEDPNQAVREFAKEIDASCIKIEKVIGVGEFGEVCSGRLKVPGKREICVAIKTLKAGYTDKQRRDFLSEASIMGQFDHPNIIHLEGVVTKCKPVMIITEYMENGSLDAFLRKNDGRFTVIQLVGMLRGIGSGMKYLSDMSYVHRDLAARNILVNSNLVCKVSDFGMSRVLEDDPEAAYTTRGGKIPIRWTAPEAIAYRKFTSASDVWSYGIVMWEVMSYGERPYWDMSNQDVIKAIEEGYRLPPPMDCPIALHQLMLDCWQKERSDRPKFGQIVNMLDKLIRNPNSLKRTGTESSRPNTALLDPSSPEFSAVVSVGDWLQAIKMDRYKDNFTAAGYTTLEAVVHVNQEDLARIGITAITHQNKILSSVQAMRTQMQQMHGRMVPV
Chain of Mitogen-activated protein kinase kinase kinase kinase 1 (Homo sapiens) (Q92918 whole entry, looked up, the tested form may be a part): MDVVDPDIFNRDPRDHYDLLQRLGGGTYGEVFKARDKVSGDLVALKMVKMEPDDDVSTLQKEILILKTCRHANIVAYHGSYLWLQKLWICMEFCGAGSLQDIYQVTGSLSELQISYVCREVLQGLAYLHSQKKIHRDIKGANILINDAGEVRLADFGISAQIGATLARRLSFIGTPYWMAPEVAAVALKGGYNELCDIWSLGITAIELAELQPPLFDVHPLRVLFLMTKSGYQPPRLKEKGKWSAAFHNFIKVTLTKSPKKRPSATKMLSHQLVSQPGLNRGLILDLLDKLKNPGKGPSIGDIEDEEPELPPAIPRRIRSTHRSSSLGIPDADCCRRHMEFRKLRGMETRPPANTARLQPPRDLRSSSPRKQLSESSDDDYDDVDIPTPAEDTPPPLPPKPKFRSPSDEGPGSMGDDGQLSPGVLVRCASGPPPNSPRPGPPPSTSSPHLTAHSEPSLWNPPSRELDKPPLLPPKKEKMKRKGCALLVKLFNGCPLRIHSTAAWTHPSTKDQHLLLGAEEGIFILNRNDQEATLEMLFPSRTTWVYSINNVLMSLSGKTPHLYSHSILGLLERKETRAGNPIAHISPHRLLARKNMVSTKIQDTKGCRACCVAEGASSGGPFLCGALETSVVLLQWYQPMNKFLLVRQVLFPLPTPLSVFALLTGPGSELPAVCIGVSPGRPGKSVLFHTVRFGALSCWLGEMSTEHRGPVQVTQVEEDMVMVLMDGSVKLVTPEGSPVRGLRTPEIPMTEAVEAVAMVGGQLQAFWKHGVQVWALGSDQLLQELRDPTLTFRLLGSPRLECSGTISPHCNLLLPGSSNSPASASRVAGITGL

`CN(C)C(=O)c1cc2cnc(Nc3ccc(NC(=O)CCCCCCCN=C=S)cc3)nc2n1C1CCCC1` was tested, and the inhibition [1] was 98%, the viability at 1 µM (A549) was 74.8% and the inhibition (NCI-H1299 [2]) was “Dose-dependent effect”. The Activity (NCI-H1299 [3]) was “Active”, the inhibition [4] was 88% and the inhibition [5] was 23%. It also gave an inhibition [6] of 26%, an inhibition [7] of 43% and an inhibition (Homo sapiens [8]) of 5%. It also gave an inhibition [9] of 11%, an inhibition [10] of 11% and an inhibition [11] of 1%. For the same compound, the inhibition [12] was 40%, the inhibition [13] was 11% and the inhibition [14] was 85%. For the same compound, the inhibition [15] was 36%, the inhibition [16] was 69% and the inhibition [17] was -3%. For the same compound, the inhibition [18] was 71%, the inhibition (Homo sapiens [19]) was -4% and the inhibition [20] was 10%.
